In one assay the test system is Candida albicans. The assay is described as follows: Antifungal activity against Candida albicans ATCC 10231 up to 250 ug/mL by agar dilution method. Type of assay: functional, organism-based. An outline of the steps:
(§1)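 Agar dilution in Saboureaud-chloramphenicol agar wells. Test agents from DMSO stocks were serially diluted twofold to final 0.10–250 µg/mL, with DMSO ≤2% final. Each well got 5 µL of yeast cell or spore suspension (spores at 10⁶ CFU/mL). Ketoconazole and amphotericin B served as positive controls, with a drug-free blank. Plates were held at 30 °C for 24, 48 or 72 h, set by control growth. MIC = lowest concentration with no visible growth.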

Another assay deals with Saccharomyces cerevisiae. Description: Antifungal activity against Saccharomyces cerevisiae ATCC 9763 up to 250 ug/mL by agar dilution method. Type of assay: functional, organism-based. An outline of the steps:
as §1

The subject of a further assay is Cryptococcus neoformans. The assay is described as follows: Antifungal activity against Cryptococcus neoformans ATCC 32264 up to 250 ug/mL by agar dilution method. In kind it is functional, organism-based. An outline of the steps: as §1
For a further assay, the system named is Aspergillus niger. Description: Antifungal activity against Aspergillus niger ATCC 9029 up to 250 ug/mL by agar dilution method. Type of assay: functional, organism-based. Put shortly: as §1
In the next assay the test system is Aspergillus fumigatus. Description: Antifungal activity against Aspergillus fumigatus ATCC 26934 up to 250 ug/mL by agar dilution method. Type of assay: functional, organism-based. An outline of the steps:
as §1

A further assay has as its system Aspergillus flavus. The assay is described as follows: Antifungal activity against Aspergillus flavus ATCC 9170 up to 250 ug/mL by agar dilution method. Type of assay: functional, organism-based. Put shortly:
as §1

In another assay the test system is Microsporum canis. The assay is described as follows: Antifungal activity against Microsporum canis C112 after 15 days by agar dilution method. In kind it is functional. As to conditions: 360 h. An outline of the steps: (§2)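 Dermatophytes were kept on Saboureaud dextrose agar slopes and subcultured every 15 days. Spore suspensions were set to 10⁶ CFU/mL, and 5 µL went into Saboureaud-chloramphenicol agar wells. Wells held twofold dilutions from DMSO stocks, final 0.10–250 µg/mL, DMSO ≤2%. Ketoconazole and amphotericin B were positive controls, with a drug-free blank. Incubation was at 30 °C for up to 15 days. MIC = lowest concentration with no visible growth.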

For a further assay, the system named is Nannizzia gypsea. The assay is described as follows: Antifungal activity against Microsporum gypseum C115 after 15 days by agar dilution method. Type of assay: functional. To be noted: 360 h. Put shortly: as §2
In assay [1] the test system is Trichophyton mentagrophytes. The assay is described as follows: Antifungal activity against Trichophyton mentagrophytes ATCC 9972 after 15 days by agar dilution method. Type of assay: functional. To be noted: ATCC 9972, 360 h. Put shortly: as §2
Another assay relates to Trichophyton rubrum. The assay is described as follows: Antifungal activity against Trichophyton rubrum C113 after 15 days by agar dilution method. Type of assay: functional. As to conditions: 360 h. Put shortly:
as §2

In a further assay the test system is Epidermophyton floccosum. Description: Antifungal activity against Epidermophyton floccosum C114 after 15 days by agar dilution method. As to conditions: 360 h. In kind it is functional. Put shortly:
as §2

In brackets after ≈: the same amount, converted by molar mass. Activity calls are given as the source filed them. The calls are words filed in the database; no cut-off is given here. Some results are limits rather than exact numbers.

In the case of `C/C=C/c1ccc(OC(C)C(=O)c2ccc(OC)c(OC)c2)c(OC)c1` (racemic), the result in the assay on Candida albicans, in the assay on Saccharomyces cerevisiae, in the assay with Cryptococcus neoformans, in the assay with Aspergillus niger, in the assay with Aspergillus fumigatus and with Aspergillus flavus was inactive. In addition, the minimum inhibitory concentration (MIC) in the assay with Microsporum canis is more than 250 µg/mL; in the assay with Nannizzia gypsea, 250 µg/mL (≈ 701 µM); in assay [1], more than 250 µg/mL; against Trichophyton rubrum, more than 250 µg/mL; against Epidermophyton floccosum, more than 250 µg/mL.

`C=CCc1ccc(O[C@@H](C)[C@@H](O)c2ccc(OC)c(OC)c2)c(OC)c1` (racemic): the result in the assay with Candida albicans, in the assay with Saccharomyces cerevisiae, with Cryptococcus neoformans, in the assay on Aspergillus niger, in the assay with Aspergillus fumigatus and in the assay on Aspergillus flavus was inactive. The MIC against Microsporum canis was found to be 20 µg/mL (≈ 55.8 µM); against Nannizzia gypsea it was 60 µg/mL (≈ 167 µM); in [1], 40 µg/mL (≈ 112 µM); in the assay on Trichophyton rubrum it was 20 µg/mL (≈ 55.8 µM); against Epidermophyton floccosum it was 25 µg/mL (≈ 69.7 µM).

As to `C/C=C/c1ccc(O[C@H](C)[C@@H](O)c2ccc(OC)c(OC)c2)c(OC)c1` (racemic), the result in the assay with Candida albicans, with Saccharomyces cerevisiae, with Cryptococcus neoformans, in the assay on Aspergillus niger, with Aspergillus fumigatus and with Aspergillus flavus was inactive. For the same compound, the MIC is 50 µg/mL (≈ 139 µM) in the assay with Microsporum canis; 50 µg/mL (≈ 139 µM) against Nannizzia gypsea; 150 µg/mL (≈ 418 µM) in assay [1]; 20 µg/mL (≈ 55.8 µM) with Trichophyton rubrum; 70 µg/mL (≈ 195 µM) in the assay with Epidermophyton floccosum.

In the case of `C=CCc1cc(OC)c(O[C@H](C)[C@@H](O)c2ccc(OC)c(OC)c2)c(OC)c1` (racemic), the result with Candida albicans, in the assay with Saccharomyces cerevisiae, in the assay on Cryptococcus neoformans, in the assay with Aspergillus niger, in the assay on Aspergillus fumigatus and with Aspergillus flavus was inactive. Further, the MIC in the assay with Microsporum canis was 150 µg/mL (≈ 386 µM); against Nannizzia gypsea, 50 µg/mL (≈ 129 µM); in assay [1], 150 µg/mL (≈ 386 µM); with Trichophyton rubrum, 80 µg/mL (≈ 206 µM); in the assay with Epidermophyton floccosum it was 40 µg/mL (≈ 103 µM).

As for `C=CCc1ccc(OC(C)C(=O)c2ccc(OC)c(OC)c2)c(OC)c1` (racemic), the outcome in the assay with Candida albicans, in the assay on Saccharomyces cerevisiae, with Cryptococcus neoformans, in the assay with Aspergillus niger, in the assay with Aspergillus fumigatus and in the assay with Aspergillus flavus was inactive. Moreover, the MIC was 250 µg/mL (≈ 701 µM) against Microsporum canis; 250 µg/mL (≈ 701 µM) against Nannizzia gypsea; more than 250 µg/mL in assay [1]; 250 µg/mL (≈ 701 µM) against Trichophyton rubrum; 250 µg/mL (≈ 701 µM) in the assay on Epidermophyton floccosum.

As to `C/C=C/c1ccc(OC(C)C(=O)c2cc(OC)c(OC)c(OC)c2)c(OC)c1` (racemic), the result in the assay with Candida albicans, with Saccharomyces cerevisiae, with Cryptococcus neoformans, in the assay with Aspergillus niger, in the assay with Aspergillus fumigatus and in the assay on Aspergillus flavus was inactive. Further, the MIC (against Microsporum canis; against Nannizzia gypsea; in assay [1]; against Trichophyton rubrum; in the assay on Epidermophyton floccosum) was more than 250 µg/mL each time.

Turning to `C=CCc1cc(OC)c(O[C@@H](C)[C@@H](O)c2cc(OC)c(OC)c(OC)c2)c(OC)c1` (racemic), the result in the assay with Candida albicans, with Saccharomyces cerevisiae, in the assay with Cryptococcus neoformans, with Aspergillus niger, in the assay with Aspergillus fumigatus and with Aspergillus flavus was inactive. In addition, the MIC with Microsporum canis stood at 60 µg/mL (≈ 143 µM); with Nannizzia gypsea, 80 µg/mL (≈ 191 µM); in [1], 50 µg/mL (≈ 119 µM); with Trichophyton rubrum, 25 µg/mL (≈ 59.7 µM); against Epidermophyton floccosum, 60 µg/mL (≈ 143 µM).

For `C=CCc1cc(OC)c(O[C@H](C)[C@@H](O)c2ccc3c(c2)OCO3)c(OC)c1` (racemic), the result with Candida albicans, with Saccharomyces cerevisiae, with Cryptococcus neoformans, in the assay on Aspergillus niger, in the assay on Aspergillus fumigatus and in the assay on Aspergillus flavus was inactive. In addition, the MIC against Microsporum canis is 20 µg/mL (≈ 53.7 µM); with Nannizzia gypsea, 50 µg/mL (≈ 134 µM); in assay [1], 100 µg/mL (≈ 269 µM); against Trichophyton rubrum it was more than 250 µg/mL; in the assay with Epidermophyton floccosum, 5 µg/mL (≈ 13.4 µM).

As to `C=CCc1cc(OC)c(OC(C)C(=O)c2cc(OC)c(OC)c(OC)c2)c(OC)c1` (racemic), the result in the assay on Candida albicans, with Saccharomyces cerevisiae, in the assay with Cryptococcus neoformans, in the assay on Aspergillus niger, with Aspergillus fumigatus and with Aspergillus flavus was inactive. Also, the minimal inhibitory concentration (MIC) in the assay on Microsporum canis was 250 µg/mL (≈ 600 µM); in the assay with Nannizzia gypsea it was more than 250 µg/mL; in assay [1] it was more than 250 µg/mL; with Trichophyton rubrum, more than 250 µg/mL; with Epidermophyton floccosum, more than 250 µg/mL.

On to `C=CCc1cc(OC)c(O[C@@H](C)[C@@H](O)c2ccc3c(c2)OCO3)c(OC)c1` (racemic), for which the outcome with Candida albicans, with Saccharomyces cerevisiae, in the assay on Cryptococcus neoformans, in the assay with Aspergillus niger, with Aspergillus fumigatus and with Aspergillus flavus was inactive. Also, the MIC in the assay with Microsporum canis was 80 µg/mL (≈ 215 µM); against Nannizzia gypsea, 40 µg/mL (≈ 107 µM); in [1], 200 µg/mL (≈ 537 µM); in the assay on Trichophyton rubrum it was 20 µg/mL (≈ 53.7 µM); against Epidermophyton floccosum, 15 µg/mL (≈ 40.3 µM).

As to `C=CCc1ccc(O[C@H](C)[C@@H](O)c2ccc(OC)c(OC)c2)c(OC)c1` (racemic), the outcome in the assay on Candida albicans, with Saccharomyces cerevisiae, with Cryptococcus neoformans, in the assay on Aspergillus niger, in the assay with Aspergillus fumigatus and with Aspergillus flavus was inactive. Besides, the minimal inhibitory concentration (MIC) with Microsporum canis was 250 µg/mL (≈ 697 µM); in the assay on Nannizzia gypsea, more than 250 µg/mL; in [1], more than 250 µg/mL; against Trichophyton rubrum it was 250 µg/mL (≈ 697 µM); against Epidermophyton floccosum it was 15 µg/mL (≈ 41.8 µM).

In the case of `C/C=C/c1ccc(O[C@H](C)[C@@H](O)c2cc(OC)c(OC)c(OC)c2)c(OC)c1` (racemic), the outcome with Candida albicans, with Saccharomyces cerevisiae, with Cryptococcus neoformans, in the assay with Aspergillus niger, in the assay on Aspergillus fumigatus and in the assay with Aspergillus flavus was inactive. The MIC amounted to 60 µg/mL (≈ 154 µM) in the assay on Microsporum canis; 60 µg/mL (≈ 154 µM) against Nannizzia gypsea; 80 µg/mL (≈ 206 µM) in assay [1]; 50 µg/mL (≈ 129 µM) in the assay on Trichophyton rubrum; 25 µg/mL (≈ 64.4 µM) in the assay on Epidermophyton floccosum.

For `C/C=C/c1ccc(O[C@@H](C)[C@@H](O)c2cc(OC)c(OC)c(OC)c2)c(OC)c1` (racemic), the outcome in the assay on Candida albicans, with Saccharomyces cerevisiae, in the assay with Cryptococcus neoformans, in the assay on Aspergillus niger, in the assay with Aspergillus fumigatus and in the assay with Aspergillus flavus was inactive. The MIC in the assay with Microsporum canis was more than 250 µg/mL; in the assay with Nannizzia gypsea it was more than 250 µg/mL; in [1] it was more than 250 µg/mL; in the assay on Trichophyton rubrum, 125 µg/mL (≈ 322 µM); against Epidermophyton floccosum it was 50 µg/mL (≈ 129 µM).

Take `C=CCc1cc(OC)c(O[C@@H](C)[C@@H](O)c2ccc(OC)c(OC)c2)c(OC)c1` (racemic): the outcome in the assay on Candida albicans, with Saccharomyces cerevisiae, in the assay on Cryptococcus neoformans, in the assay with Aspergillus niger, with Aspergillus fumigatus and in the assay on Aspergillus flavus was inactive. For the same compound, the MIC is 40 µg/mL (≈ 103 µM) with Microsporum canis; 150 µg/mL (≈ 386 µM) with Nannizzia gypsea; 150 µg/mL (≈ 386 µM) in assay [1]; 40 µg/mL (≈ 103 µM) against Trichophyton rubrum; 60 µg/mL (≈ 154 µM) in the assay with Epidermophyton floccosum.

`C=CCc1cc(OC)c(OC(C)C(=O)c2ccc3c(c2)OCO3)c(OC)c1` (racemic): the result in the assay on Candida albicans, in the assay on Saccharomyces cerevisiae, in the assay with Cryptococcus neoformans, with Aspergillus niger, in the assay on Aspergillus fumigatus and in the assay with Aspergillus flavus was inactive. Further, the MIC is more than 250 µg/mL against Microsporum canis; 250 µg/mL (≈ 675 µM) in the assay on Nannizzia gypsea; more than 250 µg/mL in [1]; more than 250 µg/mL against Trichophyton rubrum; more than 250 µg/mL against Epidermophyton floccosum.

For the compound `C[C@@H]1[C@H](O)[C@@H](C)/C=C/C=C/C=C/C=C/C=C/C=C/C=C/[C@H](O[C@@H]2O[C@H](C)[C@@H](O)[C@H](N)[C@@H]2O)C[C@@H]2O[C@](O)(C[C@@H](O)C[C@@H](O)[C@H](O)CC[C@@H](O)C[C@@H](O)CC(=O)O[C@H]1C)C[C@H](O)[C@H]2C(=O)O` [AMPHOTERICIN B], the MIC with Epidermophyton floccosum came out at 0.3 µg/mL (≈ 0.325 µM).

In turn, `CC(=O)N1CCN(c2ccc(OCC3COC(Cn4ccnc4)(c4ccc(Cl)cc4Cl)O3)cc2)CC1` (configuration not stated) [KETOCONAZOLE] showed a minimal inhibitory concentration (MIC) in the assay on Epidermophyton floccosum of 15 µg/mL (≈ 28.2 µM).
